Drawing on ChEMBL document CHEMBL1148398, “Design, synthesis, and biological evaluation of thio-containing compounds with serum HDL-cholesterol-elevating properties” (2004), this text covers Change for 10 molecules.

The structures appear in SMILES notation.

What all share (assay type): functional
The subject of assay [1] is Rattus norvegicus. Nature of the assay: Percent change in triglycerides in hypercholesterolemic rats at a dose of 100 mg/kg/day for 8 days.
Assay [2] deals with Rattus norvegicus. Nature of the assay: Percent change in triglycerides following oral administration of compound in normal chow-fed rats at 100 mg/kg/day for 4 days. The procedure, abridged: (§1)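 Chow-fed male Sprague–Dawley CD rats, 60–80 g, gavaged 100 mg/kg/day for 4 days in 1.3% Tween 80/0.25% CMC. Fasted overnight, bled 24 h after the last dose. Total cholesterol and glycerol-blanked triglycerides read enzymatically; lipoproteins by FPLC with cholesterol per fraction. % change versus control; six per group, p < 0.05.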

The test system of assay [3] is Rattus norvegicus. Kind of assay: Percent change in total plasma cholesterol following oral administration of compound in normal chow-fed rats at 100 mg/kg/day for 4 days. The procedure, abridged: as §1
Assay [4] concerns Rattus norvegicus. Kind of assay: Percent change in very low-density lipoprotein cholesterol following oral administration of compound in normal chow-fed rats at 100 mg/kg/day for 4 days. The procedure, abridged: as §1
In assay [5] the test system is Rattus norvegicus. Kind of assay: Percent change in low-density lipoprotein cholesterol following oral administration of compound in normal chow-fed rats at 100 mg/kg/day for 4 days. The procedure, abridged:
as §1

For assay [6], the system named is Rattus norvegicus. Kind of assay: Percent change in total plasma cholesterol in hypercholesterolemic rats dosed at 100 mg/kg/day for 8 days.
In assay [7] the test system is Rattus norvegicus. Nature of the assay: Percent change in high-density lipoprotein cholesterol in hypercholesterolemic rats dosed at 100 mg/kg/day for 8 days.
The test system of assay [8] is Rattus norvegicus. Nature of the assay: Percent change in high-density lipoprotein cholesterol following oral administration of compound in normal chow-fed rats at 100 mg/kg/day for 4 days. The procedure, abridged:
as §1

Consider `CCN1CC(=O)N(c2cc(F)ccc2C)C1=S`, for which the Change in the assay on Rattus norvegicus [1] was -36%; with Rattus norvegicus [2], -6.3%; in the assay on Rattus norvegicus [3] it was 95.2%; in the assay with Rattus norvegicus [4] it was 131.6%; with Rattus norvegicus [5], 14%; in the assay on Rattus norvegicus [6], 35%. In addition, the figures for the Change in the assay with Rattus norvegicus [7] and in the assay with Rattus norvegicus [8] were 112% and 102.4%, respectively.
Turning to `CC(C)c1ccccc1N1C(=O)CON(C)C1=S`, the Change is -16% with Rattus norvegicus [1]; -52.7% in the assay on Rattus norvegicus [2]; 92.4% in the assay with Rattus norvegicus [3]; -8.3% in the assay on Rattus norvegicus [4]; 32.1% with Rattus norvegicus [5]; 0% in the assay on Rattus norvegicus [6]. Besides, the figures for the Change in the assay with Rattus norvegicus [7] and with Rattus norvegicus [8] were 95% and 98.2%, respectively.
As for `Cc1cccc(Cl)c1N1C(=O)CN(C)C1=S`, the Change in the assay with Rattus norvegicus [1] is -56%; in the assay with Rattus norvegicus [2], -37.9%; in the assay with Rattus norvegicus [3], 71.2%; with Rattus norvegicus [4], 89.4%; in the assay with Rattus norvegicus [5] it was 0%; in the assay with Rattus norvegicus [6], 17%. In addition, the Change in the assay with Rattus norvegicus [7] is 84%; with Rattus norvegicus [8] it was 75.7%.
With `Cc1ccc(Cl)cc1N1C(=O)C(C)N(C)C1=S` (stereo not given), the Change with Rattus norvegicus [1] is listed as -58%; in the assay on Rattus norvegicus [2], 207.2%; in the assay with Rattus norvegicus [3], 276.5%; in the assay with Rattus norvegicus [4] it was 134.7%; in the assay on Rattus norvegicus [5], 800%; with Rattus norvegicus [6], -8%. Besides, the Change in the assay on Rattus norvegicus [7] is reported as 220%; in the assay on Rattus norvegicus [8] it was 67.9%.
As for `CCN1CC(=O)N(c2ccccc2C)C1=S`, the Change is given as 38% in the assay with Rattus norvegicus [1]; -25% in the assay on Rattus norvegicus [2]; 52.1% in the assay with Rattus norvegicus [3]; 0% in the assay with Rattus norvegicus [4]; 18.7% in the assay with Rattus norvegicus [5]; 76.5% in the assay on Rattus norvegicus [6]. In addition, the values for the Change in the assay on Rattus norvegicus [7] and in the assay with Rattus norvegicus [8] were 164% and 54.3%, respectively.
For the molecule `CCN1CC(=O)N(c2ccc(OC(F)(F)F)cc2)C1=S`, the Change is reported as -72% in the assay on Rattus norvegicus [1]; 2.8% in the assay on Rattus norvegicus [2]; 197.6% in the assay with Rattus norvegicus [3]; 543.5% in the assay with Rattus norvegicus [4]; 127.5% with Rattus norvegicus [5]; -1% with Rattus norvegicus [6]. Further, the values for the Change with Rattus norvegicus [7] and in the assay on Rattus norvegicus [8] were 265% and 71.4%, respectively.
For the molecule `CCN1CCC(=O)N(c2ccccc2C(C)C)C1=S`, the Change is given as -31% in the assay with Rattus norvegicus [1]; -12.4% with Rattus norvegicus [2]; 59.2% with Rattus norvegicus [3]; 35.2% with Rattus norvegicus [4]; 9.8% in the assay with Rattus norvegicus [5]; 44% in the assay with Rattus norvegicus [6]. Moreover, the Change in the assay on Rattus norvegicus [7] turned out to be 108%; with Rattus norvegicus [8], 67.8%.
As for `CON1CC(=O)N(c2cc(Cl)ccc2C)C1=S`, the Change is recorded as -62% in the assay on Rattus norvegicus [1]; -10.8% in the assay on Rattus norvegicus [2]; 134.4% with Rattus norvegicus [3]; 249.5% with Rattus norvegicus [4]; 87.5% in the assay on Rattus norvegicus [5]; 41% with Rattus norvegicus [6]. Moreover, the values for the Change in the assay on Rattus norvegicus [7] and with Rattus norvegicus [8] were 160% and 102.4%, respectively.
On to `CCN1CCC(=O)N(c2c(C)cccc2Cl)C1=S`, for which the Change with Rattus norvegicus [1] is reported as -16%; in the assay with Rattus norvegicus [2], -35.7%; in the assay on Rattus norvegicus [3] it was 45.4%; with Rattus norvegicus [4], -5.3%; with Rattus norvegicus [5] it was -1.1%; in the assay on Rattus norvegicus [6] it was 23%. Also, the Change is 199% in the assay on Rattus norvegicus [7] and 45.5% with Rattus norvegicus [8].
As to `CCN1CC(=O)N(c2cc(C)ccc2C)C1=S`, the Change in the assay on Rattus norvegicus [1] was -6%; with Rattus norvegicus [2], -2.5%; in the assay with Rattus norvegicus [3], 26.4%; in the assay on Rattus norvegicus [4], 31.3%; with Rattus norvegicus [5], -8.3%; in the assay with Rattus norvegicus [6] it was 49%. The Change with Rattus norvegicus [7] was determined as 124%; with Rattus norvegicus [8] it was 31.9%.
